{"data": "Measurements collected from several papers", "ASIC1": "Acid-sensing ion channel 1 (ASIC1, Homo sapiens, UniProt P78348)", "speB": "speB (Escherichia coli, UniProt P60651)", "note": "Protocols differ between the studies behind these lines. pEC50, pIC50, pKd, pKi: −log10 of the molar value."}
{"Compound": "CC[C@H](C)[C@H](NC(=O)[C@@H]1CCCN1C(=O)[C@H](C)NC(=O)[C@@H]1CSSC[C@@H]2NC(=O)[C@H](CC(=O)O)NC(=O)[C@H](CCCNC(=N)N)NC(=O)[C@H](CCC(=O)O)NC(=O)[C@H](CCCNC(=N)N)NC(=O)CNC(=O)[C@H](CC(=O)O)NC(=O)[C@@H]3CSSC[C@H](NC(=O)[C@H](CCC(=O)O)NC(=O)[C@H](CC(C)C)NC(=O)CNC(=O)[C@H](C)NC(=O)[C@H](CSSC[C@H](NC(=O)[C@H](Cc4ccccc4)NC(=O)[C@@H](N)CO)C(=O)N[C@@H](CC(C)C)C(=O)N[C@@H](C(C)C)C(=O)N[C@@H](CCCCN)C(=O)N[C@@H](Cc4c[nH]c5ccccc45)C(=O)N[C@@H](CCCCN)C(=O)N[C@@H](CCC(N)=O)C(=O)N3)NC2=O)C(=O)N[C@@H](Cc2c[nH]c3ccccc23)C(=O)N[C@@H](CCCCN)C(=O)N[C@@H](CCCNC(=N)N)C(=O)N[C@@H](CCCNC(=N)N)C(=O)NCC(=O)N[C@@H](CC(N)=O)C(=O)N[C@@H](CCCCN)C(=O)N[C@@H](CO)C(=O)N[C@@H](CO)C(=O)N[C@@H](C(C)C)C(=O)N1)C(=O)N[C@H](C(=O)O)[C@@H](C)O", "target": "ASIC1", "read-out": "binding", "method": "SPR", "pH": "pH 7.5", "endpoint": "pKd", "value": 10.56}
{"Compound": "CN(C)C(=N)N=C(N)N", "target": "speB", "read-out": "enzyme activity", "action": "inhibitor", "method": "absorbance", "pH": "pH 8.5", "endpoint": "pKi", "value": 2.90}
{"Compound": "COc1ccc2[nH]c(C)c(CC[N+](C)(C)C)c2c1", "target": "5-hydroxytryptamine receptor 2C (HTR2C, Homo sapiens, UniProt P28335)", "read-out": "calcium signal", "action": "agonist", "endpoint": "pEC50", "value": "< 5.30"}
{"Compound": "CC(C)=CCN=C(N)N", "target": "speB", "read-out": "enzyme activity", "action": "inhibitor", "method": "absorbance", "pH": "pH 8.5", "endpoint": "pKi", "value": 5.07}
{"Compound": "CNC(=O)c1ccc(-c2cnn3ccc(C(=O)N(C)c4ccc(Cl)c(C(=O)OC)c4)cc23)cc1", "target": "Casein kinase I isoform delta (CSNK1D, Homo sapiens, UniProt P48730)", "read-out": "enzyme activity", "action": "inhibitor", "endpoint": "pIC50", "value": "< 4.52"}
{"Compound": "CC[C@H](C)[C@@H]1NC(=O)[C@@H](NC(=O)[C@H](CCC(=O)O)NC(=O)[C@H](CC(N)=O)NC(=O)[C@@H](N)CO)CSSC[C@@H]2NC(=O)[C@@H]3CSSC[C@@H](C(=O)N[C@H](C(=O)N4CCC[C@H]4C(=O)N[C@H](C(=O)N4CCC[C@H]4C(=O)NCC(=O)O)[C@@H](C)CC)C(C)C)NC(=O)[C@H](C(C)C)NC(=O)[C@H](CCC(=O)O)NC(=O)[C@H](Cc4ccccc4)NC(=O)[C@H](CO)NC(=O)[C@H](Cc4c[nH]cn4)NC(=O)[C@H](CCCNC(=N)N)NC(=O)[C@H](CCCNC(=N)N)NC(=O)[C@H](CCCCN)NC(=O)[C@H](Cc4ccc(O)cc4)NC(=O)[C@H](CSSC[C@H](NC(=O)[C@H](CO)NC(=O)[C@H](CC(C)C)NC(=O)[C@H](Cc4c[nH]c5ccccc45)NC(=O)[C@H](CCCCN)NC(=O)[C@H](CCCNC(=N)N)NC1=O)C(=O)N[C@@H](C(C)C)C(=O)N[C@@H](CC(=O)O)C(=O)N[C@@H](CCCNC(=N)N)C(=O)N[C@@H](CCCCN)C(=O)N[C@@H](CC(N)=O)C(=O)N[C@@H](CC(=O)O)C(=O)N3)NC(=O)[C@H](CCC(=O)O)NC(=O)[C@H](CC(C)C)NC(=O)CNC(=O)[C@H](CCC(=O)O)NC2=O", "target": "ASIC1", "read-out": "binding", "method": "SPR", "endpoint": "pKd", "value": 8.85}
{"Compound": "CNC(=O)c1ccc(-c2cnn3ccc(C(=O)N(C)c4ccc(Cl)c(C(=O)O)c4)cc23)cc1", "target": "5-hydroxytryptamine receptor 2B (HTR2B, Homo sapiens, UniProt P41595)", "read-out": "cell-free assay", "endpoint": "pIC50", "value": "< 4.52"}
{"Compound": "O=S(=O)(O)c1ccc2c(N=Nc3c(O)ccc4ccccc34)cccc2c1", "target": "Bcl-2-related protein A1 (Mus musculus, UniProt Q07440, C113S/P104K)", "read-out": "ligand displacement", "method": "FP", "endpoint": "pKi", "value": 5.79}
